Data from ChEMBL document CHEMBL1134694, “Discovery of macrocyclic hydroxamic acids containing biphenylmethyl derivatives at P1', a series of selective TNF-alpha converting enzyme inhibitors with potent cellular activity in the inhibition of TNF-alpha release” (J Med Chem, 2001).

What was measured:
[1] = biological target: Matrix metalloproteinase-9 (Homo sapiens, UniProt P14780); experiment: Inhibition of human matrix metalloprotease-9
Homo sapiens [2] = organism: Homo sapiens; experiment: Binding affinity against human serum protein; assay type: functional
Outline: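 Binding to human serum proteins, reported as the mean percentage of compound bound across three determinations.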

Interstitial collagenase [3] = biological target: T1, Interstitial collagenase (Homo sapiens, UniProt P03956); experiment: Inhibition of matrix metalloprotease-1
T1 sequence (P03956 whole entry): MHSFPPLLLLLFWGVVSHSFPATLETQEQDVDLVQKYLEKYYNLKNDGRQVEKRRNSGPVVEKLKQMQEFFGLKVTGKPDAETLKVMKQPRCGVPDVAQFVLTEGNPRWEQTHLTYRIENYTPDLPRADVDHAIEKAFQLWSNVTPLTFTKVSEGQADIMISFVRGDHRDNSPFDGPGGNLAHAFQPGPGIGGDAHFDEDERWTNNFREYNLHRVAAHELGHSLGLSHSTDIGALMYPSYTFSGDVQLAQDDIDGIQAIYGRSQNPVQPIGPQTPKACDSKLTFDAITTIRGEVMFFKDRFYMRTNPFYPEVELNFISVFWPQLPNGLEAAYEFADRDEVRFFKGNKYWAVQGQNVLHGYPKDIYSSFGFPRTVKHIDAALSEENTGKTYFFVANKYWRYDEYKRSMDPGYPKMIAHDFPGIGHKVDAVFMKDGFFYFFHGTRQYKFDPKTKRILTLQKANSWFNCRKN

Homo sapiens [4] = organism: Homo sapiens; experiment: Inhibition of TNF-alpha release in LPS-stimulated human whole blood assay(WBA); assay type: functional, organism-based
Outline: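 Human whole blood stimulated with LPS; inhibition of TNF-alpha release measured in blood from three separate donors.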

[5] = biological target: Disintegrin and metalloproteinase domain-containing protein 17 (Sus scrofa, UniProt O77636)
Chain of Disintegrin and metalloproteinase domain-containing protein 17 (O77636 whole entry, the tested form may be a part): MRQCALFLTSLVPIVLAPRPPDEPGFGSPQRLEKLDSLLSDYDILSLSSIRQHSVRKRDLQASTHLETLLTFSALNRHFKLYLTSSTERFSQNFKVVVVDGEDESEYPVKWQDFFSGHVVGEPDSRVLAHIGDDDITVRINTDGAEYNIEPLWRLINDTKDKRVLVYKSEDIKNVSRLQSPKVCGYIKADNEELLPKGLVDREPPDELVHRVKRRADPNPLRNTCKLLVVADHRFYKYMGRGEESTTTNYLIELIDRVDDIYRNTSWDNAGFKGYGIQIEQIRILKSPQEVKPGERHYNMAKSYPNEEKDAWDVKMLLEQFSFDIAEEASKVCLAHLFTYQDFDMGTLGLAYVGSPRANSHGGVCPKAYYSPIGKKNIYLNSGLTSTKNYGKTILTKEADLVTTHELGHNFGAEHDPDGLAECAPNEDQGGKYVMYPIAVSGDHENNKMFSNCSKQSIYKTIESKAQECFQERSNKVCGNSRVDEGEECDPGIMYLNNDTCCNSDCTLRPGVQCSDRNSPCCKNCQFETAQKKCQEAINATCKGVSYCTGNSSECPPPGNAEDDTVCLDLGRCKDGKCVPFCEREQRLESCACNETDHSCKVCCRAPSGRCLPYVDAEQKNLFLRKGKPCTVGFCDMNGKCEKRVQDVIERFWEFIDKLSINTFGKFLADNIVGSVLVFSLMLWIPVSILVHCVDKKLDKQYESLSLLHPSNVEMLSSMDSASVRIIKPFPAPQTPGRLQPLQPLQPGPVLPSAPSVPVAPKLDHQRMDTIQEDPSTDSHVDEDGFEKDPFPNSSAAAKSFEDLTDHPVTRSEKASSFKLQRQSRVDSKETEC

[6] = biological target: 72 kDa type IV collagenase (Homo sapiens, UniProt P08253)
Chain of 72 kDa type IV collagenase (P08253 whole entry): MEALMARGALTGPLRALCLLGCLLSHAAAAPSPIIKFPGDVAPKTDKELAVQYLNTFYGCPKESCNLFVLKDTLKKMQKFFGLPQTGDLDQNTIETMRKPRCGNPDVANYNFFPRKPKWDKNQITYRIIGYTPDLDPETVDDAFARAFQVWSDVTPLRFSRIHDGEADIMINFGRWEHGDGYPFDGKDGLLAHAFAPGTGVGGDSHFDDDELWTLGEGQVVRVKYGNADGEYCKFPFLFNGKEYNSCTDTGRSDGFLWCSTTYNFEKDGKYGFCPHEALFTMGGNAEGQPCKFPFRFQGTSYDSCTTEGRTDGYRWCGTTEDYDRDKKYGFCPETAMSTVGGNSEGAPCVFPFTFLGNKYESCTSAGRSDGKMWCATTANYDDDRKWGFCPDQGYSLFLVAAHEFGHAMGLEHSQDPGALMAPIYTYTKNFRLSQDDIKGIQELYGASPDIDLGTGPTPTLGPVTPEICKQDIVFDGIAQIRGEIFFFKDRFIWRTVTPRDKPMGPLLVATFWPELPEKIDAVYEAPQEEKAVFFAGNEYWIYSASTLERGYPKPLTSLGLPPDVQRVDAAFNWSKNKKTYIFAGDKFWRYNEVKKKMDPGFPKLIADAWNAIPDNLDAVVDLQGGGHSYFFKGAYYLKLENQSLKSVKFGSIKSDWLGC

Stromelysin-2 = Stromelysin-2 (Homo sapiens, UniProt P09238); experiment: Inhibition of matrix metalloprotease-10
Chain of Stromelysin-2 (P09238 whole entry): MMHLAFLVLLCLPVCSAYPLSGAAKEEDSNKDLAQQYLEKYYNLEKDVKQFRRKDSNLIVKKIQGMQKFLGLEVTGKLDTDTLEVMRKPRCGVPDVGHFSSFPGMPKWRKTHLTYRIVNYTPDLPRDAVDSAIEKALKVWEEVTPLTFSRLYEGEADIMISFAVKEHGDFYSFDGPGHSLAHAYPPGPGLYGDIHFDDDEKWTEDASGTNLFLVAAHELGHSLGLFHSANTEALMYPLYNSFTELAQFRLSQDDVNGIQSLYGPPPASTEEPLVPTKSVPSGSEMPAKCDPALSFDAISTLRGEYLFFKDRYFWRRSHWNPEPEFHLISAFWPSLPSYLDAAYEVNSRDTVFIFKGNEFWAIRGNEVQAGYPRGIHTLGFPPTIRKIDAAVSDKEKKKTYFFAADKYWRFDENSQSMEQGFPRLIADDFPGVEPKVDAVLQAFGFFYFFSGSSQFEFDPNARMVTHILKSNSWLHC

[7] = biological target: Matrix metalloproteinase-15 (Homo sapiens, UniProt P51511); experiment: Inhibition of matrix metalloprotease-15
Chain of Matrix metalloproteinase-15 (P51511 whole entry): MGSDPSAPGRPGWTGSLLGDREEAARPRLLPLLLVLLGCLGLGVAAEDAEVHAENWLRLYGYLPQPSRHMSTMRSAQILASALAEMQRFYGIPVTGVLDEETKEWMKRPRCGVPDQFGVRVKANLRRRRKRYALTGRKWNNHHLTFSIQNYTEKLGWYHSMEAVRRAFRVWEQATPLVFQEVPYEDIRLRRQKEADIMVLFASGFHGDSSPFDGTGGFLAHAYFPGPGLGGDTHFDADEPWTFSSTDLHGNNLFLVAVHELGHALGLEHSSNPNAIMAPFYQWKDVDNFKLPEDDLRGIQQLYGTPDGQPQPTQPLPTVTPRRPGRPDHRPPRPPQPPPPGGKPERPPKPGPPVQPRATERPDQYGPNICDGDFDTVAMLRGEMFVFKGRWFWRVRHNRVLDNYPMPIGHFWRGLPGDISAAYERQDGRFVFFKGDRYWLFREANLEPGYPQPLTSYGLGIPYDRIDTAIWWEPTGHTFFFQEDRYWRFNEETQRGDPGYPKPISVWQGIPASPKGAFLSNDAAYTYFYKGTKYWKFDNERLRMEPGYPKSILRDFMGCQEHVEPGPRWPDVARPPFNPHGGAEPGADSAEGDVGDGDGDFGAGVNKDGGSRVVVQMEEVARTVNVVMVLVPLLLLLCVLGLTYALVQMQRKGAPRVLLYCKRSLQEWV

[8] = biological target: Matrix metalloproteinase-16 (Homo sapiens, UniProt P51512); experiment: Inhibition of matrix metalloprotease-16
Chain of Matrix metalloproteinase-16 (P51512 whole entry): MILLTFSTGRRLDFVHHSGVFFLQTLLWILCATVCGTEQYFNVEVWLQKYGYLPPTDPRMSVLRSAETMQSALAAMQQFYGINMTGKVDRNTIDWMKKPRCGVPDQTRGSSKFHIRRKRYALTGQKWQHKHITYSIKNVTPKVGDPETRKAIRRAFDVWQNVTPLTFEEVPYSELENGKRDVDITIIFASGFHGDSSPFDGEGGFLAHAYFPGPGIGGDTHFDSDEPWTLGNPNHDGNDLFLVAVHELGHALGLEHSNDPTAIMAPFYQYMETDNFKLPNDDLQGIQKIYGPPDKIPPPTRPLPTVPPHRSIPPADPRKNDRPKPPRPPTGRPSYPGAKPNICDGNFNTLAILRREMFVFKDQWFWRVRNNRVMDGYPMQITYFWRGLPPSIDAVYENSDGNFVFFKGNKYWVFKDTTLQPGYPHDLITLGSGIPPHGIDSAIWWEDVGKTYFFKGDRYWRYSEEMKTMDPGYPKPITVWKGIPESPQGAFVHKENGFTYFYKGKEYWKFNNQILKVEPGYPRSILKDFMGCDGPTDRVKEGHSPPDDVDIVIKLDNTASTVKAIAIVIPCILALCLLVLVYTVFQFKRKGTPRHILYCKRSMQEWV

Stromelysin-1 = Stromelysin-1 (Homo sapiens, UniProt P08254); experiment: Inhibition of matrix metalloprotease-3
Chain of Stromelysin-1 (P08254 whole entry): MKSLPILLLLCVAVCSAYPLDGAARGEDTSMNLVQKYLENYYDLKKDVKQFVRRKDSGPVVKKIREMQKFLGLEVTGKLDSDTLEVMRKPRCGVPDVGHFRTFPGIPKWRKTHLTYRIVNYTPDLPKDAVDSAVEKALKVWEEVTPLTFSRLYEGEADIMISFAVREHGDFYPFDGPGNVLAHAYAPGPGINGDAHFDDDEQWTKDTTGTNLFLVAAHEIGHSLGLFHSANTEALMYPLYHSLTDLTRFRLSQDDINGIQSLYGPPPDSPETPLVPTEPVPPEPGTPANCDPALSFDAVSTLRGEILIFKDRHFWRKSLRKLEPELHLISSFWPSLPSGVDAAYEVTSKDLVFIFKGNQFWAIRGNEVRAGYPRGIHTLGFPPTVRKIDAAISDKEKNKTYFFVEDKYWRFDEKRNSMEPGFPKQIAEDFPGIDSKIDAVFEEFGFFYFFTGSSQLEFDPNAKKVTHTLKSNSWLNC

Matrilysin = biological target: T2, Matrilysin (Homo sapiens, UniProt P09237); experiment: Inhibition of matrix metalloprotease-7
T2 sequence (P09237 whole entry): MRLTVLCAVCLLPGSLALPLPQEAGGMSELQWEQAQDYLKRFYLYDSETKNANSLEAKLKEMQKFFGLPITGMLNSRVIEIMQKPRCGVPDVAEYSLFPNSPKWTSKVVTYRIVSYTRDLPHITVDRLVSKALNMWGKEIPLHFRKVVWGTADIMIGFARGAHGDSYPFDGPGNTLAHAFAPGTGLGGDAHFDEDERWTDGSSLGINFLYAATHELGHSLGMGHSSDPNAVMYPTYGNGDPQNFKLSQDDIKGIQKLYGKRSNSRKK

Collagenase 3 = Collagenase 3 (Homo sapiens, UniProt P45452); experiment: Inhibition of matrix metalloprotease-13
Neutrophil collagenase = Neutrophil collagenase (Homo sapiens, UniProt P22894); experiment: Inhibition of matrix metalloprotease-8
[9] = biological target: Matrix metalloproteinase-14 (Homo sapiens, UniProt P50281); experiment: Inhibition of matrix metalloprotease-14
[10] = biological target: Macrophage metalloelastase (Homo sapiens, UniProt P39900); experiment: Inhibition of matrix metalloprotease-12
Chain of Macrophage metalloelastase (P39900 whole entry): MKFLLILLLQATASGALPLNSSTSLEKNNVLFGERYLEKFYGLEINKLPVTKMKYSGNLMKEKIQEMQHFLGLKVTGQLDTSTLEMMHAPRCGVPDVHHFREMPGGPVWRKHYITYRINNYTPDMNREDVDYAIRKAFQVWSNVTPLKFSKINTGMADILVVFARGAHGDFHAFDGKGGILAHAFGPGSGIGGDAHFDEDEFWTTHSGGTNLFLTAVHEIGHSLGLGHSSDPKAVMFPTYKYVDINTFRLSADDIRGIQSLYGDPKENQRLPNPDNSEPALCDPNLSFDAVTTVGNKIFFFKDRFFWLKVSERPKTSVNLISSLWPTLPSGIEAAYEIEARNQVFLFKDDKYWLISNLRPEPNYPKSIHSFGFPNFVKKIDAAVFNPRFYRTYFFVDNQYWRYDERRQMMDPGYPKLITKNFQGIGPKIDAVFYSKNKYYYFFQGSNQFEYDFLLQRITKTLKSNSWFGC

Interstitial collagenase [11] = biological target: T1, Interstitial collagenase; experiment: Inhibition of human matrix metalloprotease-1

Chain of Matrix metalloproteinase-9 (P14780 whole entry): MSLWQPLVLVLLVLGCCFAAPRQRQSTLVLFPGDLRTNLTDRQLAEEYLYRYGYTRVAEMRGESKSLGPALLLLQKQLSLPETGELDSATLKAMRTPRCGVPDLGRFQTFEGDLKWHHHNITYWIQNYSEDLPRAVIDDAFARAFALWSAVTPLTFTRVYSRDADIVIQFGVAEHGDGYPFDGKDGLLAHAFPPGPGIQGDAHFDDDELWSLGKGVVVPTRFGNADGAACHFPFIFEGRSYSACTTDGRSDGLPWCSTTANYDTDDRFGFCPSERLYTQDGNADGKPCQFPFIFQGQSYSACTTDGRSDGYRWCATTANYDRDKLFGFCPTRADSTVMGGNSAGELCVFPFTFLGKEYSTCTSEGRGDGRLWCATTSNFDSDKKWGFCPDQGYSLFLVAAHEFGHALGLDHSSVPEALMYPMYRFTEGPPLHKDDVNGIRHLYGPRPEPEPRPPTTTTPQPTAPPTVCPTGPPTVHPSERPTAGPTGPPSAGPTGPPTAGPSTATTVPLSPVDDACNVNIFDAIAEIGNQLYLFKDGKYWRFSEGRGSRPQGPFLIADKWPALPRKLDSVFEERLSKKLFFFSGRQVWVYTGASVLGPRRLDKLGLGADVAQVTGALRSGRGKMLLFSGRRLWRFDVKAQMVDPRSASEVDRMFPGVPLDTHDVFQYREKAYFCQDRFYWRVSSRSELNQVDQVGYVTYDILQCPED

| SMILES | Ki [1] [µM] | Bound (Homo sapiens [2]) [%] | Ki (Interstitial collagenase [3]) [µM] | IC50 (Homo sapiens [4]) [µM] | Ki [5] [µM] | Ki [6] [µM] | Ki (Stromelysin-2) [µM] | Ki [7] [µM] | Ki [8] [µM] | Ki (Stromelysin-1) [µM] | Ki (Matrilysin) [µM] | Ki (Collagenase 3) [µM] | Ki (Neutrophil collagenase) [µM] | Ki [9] [µM] | Ki [10] [µM] | Ki (Interstitial collagenase [11]) [µM] |
| --- | --- | --- | --- | --- | --- | --- | --- | --- | --- | --- | --- | --- | --- | --- | --- | --- |
| CS(=O)(=O)c1ccccc1-c1ccc(C[C@H]2C(=O)N[C@H](C(=O)NCC(=O)N3CCOCC3)CCCCNC(=O)OCCC[C@@H]2C(=O)NO)cc1 | > 2 | 5 | > 2 | 0.41 | 0.0065 | > 2 | – | – | – | – | – | – | – | – | – | – |
| NC(=O)CNC(=O)[C@@H]1CCCCNC(=O)OCCC[C@H](C(=O)NO)[C@@H](Cc2ccc(-c3ccccc3C(F)(F)F)cc2)C(=O)N1 | > 2 | – | > 2 | 0.18 | 0.0015 | 1.87 | > 2 | > 2 | > 2 | > 2 | 1.34 | 0.442 | 0.428 | > 2 | > 2 | – |
| O=C1NCCCC[C@@H](C(=O)NCC(=O)N2CCNCC2)NC(=O)[C@H](Cc2ccc(-c3cc(C(F)(F)F)cc(C(F)(F)F)c3)cc2)[C@@H](C(=O)NO)CCCO1 | > 2 | 71 | > 2 | 0.18 | 0.0046 | > 2 | > 2 | > 2 | > 2 | > 2 | > 2 | > 2 | 0.272 | > 2 | 0.035 | – |
| CNC(=O)CNC(=O)[C@@H]1CCCCNC(=O)OCCC[C@H](C(=O)NO)[C@@H](Cc2ccc(-c3ccccc3C(F)(F)F)cc2)C(=O)N1 | 1.17 | 33 | > 2 | 0.38 | 0.0038 | 0.45 | – | – | – | – | – | – | – | – | – | – |
| O=C1NCCCC[C@@H](C(=O)NCC(=O)N2CCOCC2)NC(=O)[C@H](Cc2ccc(-c3ccccc3C(F)(F)F)cc2)[C@@H](C(=O)NO)CCCO1 | > 2 | 55 | > 2 | 0.07 | 0.0028 | > 2 | > 2 | > 2 | > 2 | > 2 | 0.834 | 0.653 | 0.126 | > 2 | > 2 | – |
| CC(C)C[C@H]1C(=O)N[C@H](C(=O)NCC(=O)N2CCOCC2)CCCCNC(=O)OCCC[C@@H]1C(=O)NO | – | 1 | – | – | – | – | – | – | – | – | – | – | – | – | – | – |
| O=C1NCCCC[C@@H](C(=O)NCC(=O)N2CCNCC2)NC(=O)[C@H](Cc2ccc(-c3ccccc3C(F)(F)F)cc2)[C@@H](C(=O)NO)CCCO1 | 1.79 | 36 | > 2 | 0.06 | 0.0017 | 0.7 | > 2 | > 2 | > 2 | 0.582 | 0.177 | 0.05 | 0.672 | > 2 | 0.39 | – |

Now from value to molecule:

| Ki [1] [µM] | Bound (Homo sapiens [2]) [%] | Ki (Interstitial collagenase [3]) [µM] | IC50 (Homo sapiens [4]) [µM] | Ki [5] [µM] | Ki [6] [µM] | Ki (Stromelysin-2) [µM] | Ki [7] [µM] | Ki [8] [µM] | Ki (Stromelysin-1) [µM] | Ki (Matrilysin) [µM] | Ki (Collagenase 3) [µM] | Ki (Neutrophil collagenase) [µM] | Ki [9] [µM] | Ki [10] [µM] | Ki (Interstitial collagenase [11]) [µM] | SMILES |
| --- | --- | --- | --- | --- | --- | --- | --- | --- | --- | --- | --- | --- | --- | --- | --- | --- |
| 0.091 | 29 | > 2 | 0.12 | 0.0037 | 0.011 | – | – | – | – | – | – | – | – | – | – | O=C1NCCCC[C@@H](C(=O)NCC(=O)N2CCNCC2)NC(=O)[C@H](Cc2ccc(-c3cccc(C(F)(F)F)c3)cc2)[C@@H](C(=O)NO)CCCO1 |
| 0.183 | 83 | > 2 | 0.227 | 0.0028 | 0.05 | – | – | – | – | – | – | – | – | – | – | O=C1NCCCC[C@@H](C(=O)NCC(=O)N2CCOCC2)NC(=O)[C@H](Cc2ccc(-c3cc(Cl)cc(Cl)c3)cc2)[C@@H](C(=O)NO)CCCO1 |
| 0.021 | 25 | – | 3.7 | 0.0063 | 0.00064 | – | – | – | – | – | – | – | – | – | > 2 | O=C1NCCCC[C@@H](C(=O)NCC(=O)N2CCOCC2)NC(=O)[C@H](Cc2ccc(-c3c(F)cccc3F)cc2)[C@@H](C(=O)NO)CCCO1 |
